Changes are numbered by the printed parent chain.
Columns and labels:
[1] = test system: HCT-116 p21^−/− cells; details: cited from earlier work
[2] = molecular target: T1, OSBP^M446W (Homo sapiens, UniProt P22059, M446W); experiment: [3H]25-OHC binding assay, OSBP M446W mutant
T1 sequence (P22059 1-807 M446W): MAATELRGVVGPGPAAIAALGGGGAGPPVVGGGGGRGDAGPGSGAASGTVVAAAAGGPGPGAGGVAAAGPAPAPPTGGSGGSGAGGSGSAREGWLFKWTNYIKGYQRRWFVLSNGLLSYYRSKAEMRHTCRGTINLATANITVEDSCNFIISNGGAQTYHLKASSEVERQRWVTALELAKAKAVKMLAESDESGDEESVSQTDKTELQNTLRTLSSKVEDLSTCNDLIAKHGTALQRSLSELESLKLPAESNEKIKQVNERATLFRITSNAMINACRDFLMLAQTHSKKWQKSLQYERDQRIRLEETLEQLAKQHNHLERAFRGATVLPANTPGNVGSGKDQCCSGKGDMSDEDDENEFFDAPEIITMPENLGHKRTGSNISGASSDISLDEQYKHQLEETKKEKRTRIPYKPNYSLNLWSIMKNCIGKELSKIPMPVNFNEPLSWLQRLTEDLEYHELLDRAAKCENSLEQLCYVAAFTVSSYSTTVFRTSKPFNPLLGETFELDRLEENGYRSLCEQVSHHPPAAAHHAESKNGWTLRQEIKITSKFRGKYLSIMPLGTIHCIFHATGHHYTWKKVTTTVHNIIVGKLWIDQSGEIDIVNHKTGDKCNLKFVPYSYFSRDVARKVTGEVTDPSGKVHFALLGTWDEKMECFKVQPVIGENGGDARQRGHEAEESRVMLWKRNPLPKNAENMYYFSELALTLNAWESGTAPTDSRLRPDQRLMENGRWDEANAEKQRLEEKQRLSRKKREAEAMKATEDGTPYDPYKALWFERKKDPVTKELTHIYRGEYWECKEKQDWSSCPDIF

[3] = molecular target: T2, OSBP^V582M (Homo sapiens, UniProt P22059, V582M); experiment: [3H]25-OHC binding assay, OSBP V582M mutant
T2 sequence (P22059 1-807 V582M): T1 sequence (P22059 1-807 M446W) with W446M, V582M

[4] = test system: HCT-116 p21^−/− cells; experiment: Cell viability assay, HCT-116 p21-/-; type: cell-based, human; details: GI50 after 48 h
How it was run: (§1)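 HCT-116 p21+/+ and p21−/− cells were seeded in 96-well plates and rested 24 h. A time-zero plate was read with CellTiter-Blue (resazurin) after 90 min at 37 °C, fluorescence 544 nm ex / 590 nm em. Serially diluted test compound was added as 4× solution. Viability was re-read at 48 h and GI50 derived. For coadministration, 10 μM 25-OHC was added with test compound at 250 nM or 10 nM.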

[5] = test system: HCT-116 p21^−/− cells stably transfected with shOSBP or shNT; experiment: OSBP shRNA knockdown and dose-shift experiment; type: cell-based, human; details: 72 h
How it was run: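 HCT-116 p21−/− cells were stably transfected with OSBP-targeting or nontargeting shRNA in the pSIREN-RetroQ vector. […] Values are mean ± s.d. of 3–4 experiments, compared with shNT cells by two-tailed Student's t-test.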

[6] = test system: HeLa cells overexpressing wild-type OSBP; experiment: Overexpression-viability assay, wild-type OSBP-Myc-His; type: cell-based, human; details: 48 h, versus lacZ
[7] = test system: HeLa cells overexpressing ORP4L; experiment: Overexpression-viability assay, ORP4L-Myc-His; type: cell-based, human; details: 48 h, versus lacZ
[8] = test system: HCT-116 cells; experiment: Suppression of antiproliferative activity by 25-OHC coadministration; type: cell-based, human
How it was run: as §1

[9] = molecular target: T3, OSBP (Homo sapiens, UniProt P22059); experiment: OSBP localization by immunofluorescence microscopy, HCT-116; type: cell-based; details: HCT-116 cells, 4 h; 5 μM schweinfurthin A, 10 nM OSW-1, 20 nM cephalostatin 1
T3 sequence (P22059 1-807): T1 sequence (P22059 1-807 M446W) with W446M
How it was run: (§2)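 Cells on coverslips were grown 72 h, then given test compound or vehicle (4 h for HCT-116). They were fixed 10 min in 3.7% formaldehyde/PBS and permeabilised 5 min in 0.5% Triton X-100. Blocking used Image-iT FX, then 1% BSA/PBS. Rabbit anti-OSBP (N-terminus) and mouse anti-p230 were applied overnight at 4 °C, then Alexa Fluor secondaries for 60 min with Hoechst 33258. Imaging was by confocal microscopy.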

[10] = molecular target: T3, OSBP; experiment: OSBP localization by immunofluorescence microscopy, A549; type: cell-based; details: A549 cells
How it was run: as §2

[11] = molecular target: T3, OSBP; experiment: OSBP protein levels by western blotting; type: cell-based; details: HCT-116 cells
How it was run: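 HCT-116 cells were treated with test compound at 50 nM or 10 nM over a time course including 24 h. Some samples also received proteasome inhibitor MG-132 or lactacystin. OSBP was measured by western blotting with polyclonal rabbit anti-OSBP (N-terminus) antibody. Data are n = 3, compared with vehicle-treated cells by two-tailed Student's t-test.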

[12] = test system: CERT; experiment: CERT protein amount in treated cells; type: cell-based, human; details: GI90 concentration, HCT-116 or A549 cells
[13] = test system: human cancer cell lines; details: cited from earlier work
[14] = test system: sphingomyelin biosynthesis in CHO-K1 cells; experiment: Sphingomyelin biosynthesis, [3H]serine pulse labeling, CHO-K1; type: cell-based, Chinese hamster; details: CHO-K1 cells
[15] = test system: human cancer cell lines; type: cell-based

## CC(/C=C/C=C(C)/C=C/C=C(\C)C(=O)O)=C1/C(=O)C[C@H]2[C@@]3(C)CCC(=O)C(C)(C)[C@@H]3CC[C@]12C [stellettin E]
[1]
  Times more growth-inhibitory to HCT-116 p21^−/− cells than to HCT-116 wild-type cells: 117 times

## C[C@@H]1[C@]2(O[C@H]3C=C4[C@@H]5CC[C@H]6Cc7nc8c(nc7C[C@]6(C)[C@H]5C[C@@H](O)[C@]4(C)[C@]31O)C[C@@H]1CC[C@H]3C4=CC[C@@H]5[C@H](C)[C@@]6(OC[C@]45C(=O)C[C@@H]3[C@@]1(C)C8)OC(C)(C)C[C@H]6O)O[C@](C)(CO)C[C@H]2O [cephalostatin 1, Cephalostatin 1]
[2]
  Ki: 31 nM
[3]
  Ki: 31 nM
[4]
  p21^−/− selectivity of growth inhibition (HCT-116 p21^−/− versus wild-type): selectively growth-inhibitory
[5]
  Sensitization by OSBP shRNA knockdown (GI50 shift shOSBP vs shNT): four
[6]
  Desensitization factor by OSBP overexpression (relative GI30): 2–5
[7]
  Desensitization factor by ORP4L overexpression (relative GI30): 2–5
[8]; HCT-116 cells, 250 nM cephalostatin 1 or 10 nM OSW-1
  Effect of 10 μM 25-OHC coadministration on growth inhibition: nearly complete desensitization
[8]; Homo sapiens, HCT-116, 48 h, read-out: Growth inhibition when administered alone
  inhibition at 0.25 µM: > 75%
[9]
  OSBP localization: partially localize to the plasma membrane
[10]
  OSBP localization: dispersal or vesiculation of OSBP
[11]; 50 nM, 24 h
  Reduction in OSBP protein levels: approximately 75%
[12]
  Amount of CERT protein: not affected
[13]
  GI50 (half-maximal inhibitory concentration): nanomolar range

## C[C@H](CCCC(C)(C)O)[C@H]1CC[C@H]2[C@@H]3CC=C4C[C@@H](O)CC[C@]4(C)[C@H]3CC[C@]12C [25-OHC, 25-hydroxycholesterol, reference compound]
[2]
  Kd: 41 nM
[3]
  Kd: 82 nM
[11]; 25-OHC 10 μM
  Effect on OSBP levels (compound alone): did not affect OSBP levels
[14]; 5 μM, 6 h
  Increase in the biosynthesis of sphingomyelin: approximately four
[14]; GI90 dose (15 μM)
  Effect on sphingomyelin biosynthesis: robust stimulation
[15]
  Cytotoxicity: not cytotoxic at concentrations up to 10 μM

Reference: paper PMC3158287 (Nature chemical biology, 2011)
